Many of the other results were omitted from the sample, so hits are more common in it than they were.
INS-1E rescue – preserves ATP levels in cytokine-treated INS-1E cells; protection from cytokine-induced ATP loss, % at 10 µM; 20,000 compounds, 0.1% hits; INS-1E cytokine-induced death, ATP luminescence, 48 h; normalised: neutral wells 0, positive control 100; AID 488910;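 active = mean replicate protection from cytokine-induced ATP loss at least 50% and at least 75% of replicates each reaching 50%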
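Assay system – rat INS-1E insulinoma cell line · Quantity – 8000 cells per well · Buffer or medium – RPMI without phenol red, 5% FBS · Schedule – 48 h co-treatment, 10 min post-lysis read · Technique – luminescent ATP assay (CellTiter-Glo)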
A1 apoptosis 2 – A1 inhibition read as caspase activation; MEF A1-2A-BIM cells, caspase-Glo luminescence, 3 h; percent of clofoctol response, DMSO zero; 24,000 tested, under 10 active; caspase activation, % (no concentration beside the values); in the data active = caspase activation above about 5.9%
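Material: mouse embryonic fibroblasts co-expressing A1 and BIM (A1-2A-BIM), primed for A1 dependence / Quantity: 2500 cells/well / Buffer or medium: RPMI-1640 growth medium with 10% FBS / Doses: 50 nL compound per well, pinned / Schedule: 3 h compound exposure at 37 °C / Signal: Caspase-Glo luminescence (DEVD substrate) / Measure: Caspase-3/7 activation, seen as rise in luminescence signal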
T cruzi HTS – blocks T. cruzi growth inside host cells. activity score (inhibition), % at 5.01 µM. intracellular Trypanosoma cruzi in host cells, plate reader. AID 651903. 22,000 compounds, 4.9% hits; in the data active = activity score above about 55%;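 also: parasites and compound incubated about four days before reading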
A number is an active result; i = inactive; nt = not tested or not shown.

SMILES	INS-1E rescue	A1 apoptosis 2	T cruzi HTS
C[C@@H]1CN([C@@H](C)CO)C(=O)Cc2cc(NC(=O)Nc3ccc(F)cc3)ccc2O[C@@H]1CN(C)Cc1ccc(C(F)(F)F)cc1	i	nt	79.8
C[C@H]1CN([C@@H](C)CO)C(=O)Cc2cc(NC(=O)C3CCCCC3)ccc2O[C@@H]1CN(C)C(=O)NC1CCCCC1	i	i	i
COC(=O)CCCCCCC(=O)N=NC=C1C=CN(O)C=C1	i	nt	i
C[C@@H]1CN([C@H](C)CO)C(=O)c2cccc(NC(=O)Nc3ccc(F)cc3)c2O[C@@H]1CN(C)Cc1ccc(-c2ccccc2)cc1	i	nt	68.4
COCC1=C2[C@@H](c3ccccc3)OB(O)C[C@@H]2[C@@H]2C(=O)N(C)C(=O)[C@@H]2C1	nt	i	nt
COC(=O)CCCCCCC(=O)N/N=C/c1cccc(C(=O)O)c1	i	i	i
Cc1ccc(O)c(/C=N/NC(=O)c2ccccn2)c1	i	nt	i
C[C@@H]1CN([C@H](C)CO)C(=O)Cc2cc(NS(=O)(=O)c3ccccc3)ccc2O[C@@H]1CN(C)Cc1ccc(-c2ccccc2)cc1	i	i	71
Cc1ccc(S(=O)(=O)Nc2cccc3c2O[C@@H](CN(C)Cc2ccc4c(c2)OCO4)[C@@H](C)CN([C@H](C)CO)C3=O)cc1	i	nt	i
C[C@@H]1CCCCO[C@@H](CN(C)Cc2ccc(Cl)c(Cl)c2)[C@@H](C)CN([C@H](C)CO)C(=O)c2cc(NC(=O)Nc3ccccc3)ccc2O1	i	nt	78
C[C@H](CO)N1C[C@H](C)[C@@H](CN(C)Cc2ccc(-c3ccccc3)cc2)Oc2ccc(NS(=O)(=O)c3cccs3)cc2CC1=O	nt	i	nt
C[C@H](CO)N1C[C@H](C)[C@@H](CN(C)S(=O)(=O)c2ccc(-c3ccccc3)cc2)OCc2cnnn2CCCC1=O	nt	i	80
Cc1ccc(S(=O)(=O)Nc2ccc3c(c2)C(=O)N([C@H](C)CO)C[C@H](C)[C@H](CN(C)Cc2ccc(Cl)c(Cl)c2)OCCCC[C@@H](C)O3)cc1	i	nt	76.9
Cc1ccc(S(=O)(=O)Nc2ccc3c(c2)C(=O)N([C@H](C)CO)C[C@@H](C)[C@@H](CN(C)Cc2ccc(Cl)c(Cl)c2)OCCCC[C@H](C)O3)cc1	nt	i	nt
C[C@H]1CN([C@@H](C)CO)C(=O)c2cc(NS(=O)(=O)c3cn(C)cn3)ccc2O[C@H]1CN(C)S(=O)(=O)c1ccc(Cl)cc1	i	i	i
COC(=O)CCCCCCC(=O)N/N=C/c1ccc(OCCCN(C)C)cc1	i	nt	81.2
COc1ccc(CN(C)C[C@@H]2Oc3c(NC(=O)Nc4ccc(C(F)(F)F)cc4)cccc3C(=O)N([C@H](C)CO)C[C@H]2C)cc1	i	i	79
C[C@@H]1CN([C@H](C)CO)C(=O)Cc2cc(NC(=O)Nc3ccc(F)cc3)ccc2O[C@H]1CN(C)Cc1ccc(C(F)(F)F)cc1	i	nt	73
C[C@@H]1CN([C@H](C)CO)C(=O)c2cc(NC(=O)Nc3ccc(C(F)(F)F)cc3)ccc2O[C@@H](C)CCCCO[C@@H]1CN(C)C(=O)Cc1ccccc1	nt	i	nt
C[C@H](CO)N1C[C@H](C)[C@H](CN(C)C(=O)Nc2ccc3c(c2)OCO3)OCCCC[C@H](C)Oc2ccc(NC(=O)Nc3ccc(C(F)(F)F)cc3)cc2C1=O	nt	i	nt
CCOc1cc(/C=N/NC(=O)CCCCCCC(=O)NO)ccc1O	nt	i	nt
C[C@H]1CN([C@@H](C)CO)C(=O)Cc2cc(NS(=O)(=O)c3ccc(F)cc3)ccc2O[C@@H]1CN(C)Cc1ccc(-c2ccccc2)cc1	i	i	71
C[C@@H]1CCCCO[C@H](CN(C)S(=O)(=O)c2ccc(Cl)cc2)[C@H](C)CN([C@H](C)CO)C(=O)c2cc(NS(=O)(=O)c3ccc(Cl)cc3)ccc2O1	nt	i	nt
O=C(O)CCCCCC(=O)N/N=C/c1ccc(Br)s1	i	nt	i
COc1ccc(S(=O)(=O)Nc2ccc3c(c2)C(=O)N([C@H](C)CO)C[C@H](C)[C@H](CN(C)Cc2ccc(Cl)c(Cl)c2)OCCCC[C@@H](C)O3)cc1	i	nt	57.5
SMILES	INS-1E rescue	A1 apoptosis 2	T cruzi HTS
COc1ccc(NC(=O)O[C@H]2[C@H](OC(=O)Nc3ccccc3-c3ccccc3)[C@H](OC(=O)Nc3ccccc3-c3ccccc3)[C@@H](OC)O[C@@H]2CO)cc1	nt	i	nt
COc1ccc(NC(=O)N(C)C[C@@H]2Oc3c(NC(=O)Nc4ccc(C(F)(F)F)cc4)cccc3C(=O)N([C@H](C)CO)C[C@H]2C)cc1	i	i	59.9
C[C@@H]1CN([C@@H](C)CO)C(=O)c2cccc(NC(=O)c3ccncc3)c2O[C@H]1CN(C)C(=O)Nc1cccc2ccccc12	i	i	i
C[C@@H]1CN([C@H](C)CO)C(=O)c2cc(NC(=O)Cc3cn(C)c4ccccc34)ccc2O[C@H]1CN(C)Cc1ccc(-c2ccccc2)cc1	i	i	i
C[C@H]1CN([C@@H](C)CO)C(=O)Cc2cc(NC(=O)Nc3cccc4ccccc34)ccc2O[C@H]1CN(C)Cc1ccc(C(F)(F)F)cc1	i	nt	73
C[C@@H]1CCCCO[C@@H](CN(C)Cc2ccc(C(F)(F)F)cc2)[C@@H](C)CN([C@H](C)CO)C(=O)c2cc(NC(=O)c3ccccc3)ccc2O1	i	nt	63
O=C(/C=C/c1ccc(OCCCc2ccccc2)cc1)NO	nt	i	nt
COc1cc(/C=N/NC(=O)c2ccccc2O)c(Br)cc1O	i	i	i
Cc1ccc(S(=O)(=O)Nc2ccc3c(c2)C(=O)N([C@@H](C)CO)C[C@H](C)[C@@H](CN(C)S(=O)(=O)c2ccc(Cl)cc2)OCCCC[C@@H](C)O3)cc1	nt	i	nt
C[C@H](CO)N1C[C@H](C)[C@@H](CN(C)Cc2ccc(C(=O)Nc3ccccc3N)cc2)Oc2ccc(NS(=O)(=O)c3ccccc3)cc2CC1=O	nt	i	nt
COCCOC(=O)N1C(=O)[C@@]2(c3cc(C#CC4(O)CCCCCC4)ccc31)[C@H](C(=O)NC[C@H](O)c1ccccc1)[C@H]1C(=O)O[C@H](c3ccccc3)[C@H](c3ccccc3)N1[C@@H]2c1ccccc1OCCO	nt	i	nt
O=C(O)CCCCCC(=O)N/N=C/c1cc(F)ccc1O	i	i	i
Cc1ccc(S(=O)(=O)N(C)C[C@H]2OCCCC[C@@H](C)Oc3ccc(NC(=O)Nc4ccc(C(F)(F)F)cc4)cc3C(=O)N([C@H](C)CO)C[C@@H]2C)cc1	i	nt	64.1
C[C@@H]1CN([C@H](C)CO)C(=O)c2cccc(NC(=O)c3ccc(-c4nccs4)cc3)c2O[C@H]1CN(C)Cc1ccc(Cl)c(Cl)c1	i	i	i
C[C@@H]1CCCCO[C@@H](CN(C)Cc2ccc(C(=O)Nc3ccccc3N)cc2)[C@@H](C)CN([C@H](C)CO)C(=O)c2cc(NS(=O)(=O)c3ccccc3)ccc2O1	i	i	i
C[C@@H]1CCCCO[C@H](CN(C)Cc2ccc(Cl)c(Cl)c2)[C@@H](C)CN([C@H](C)CO)C(=O)c2cc(NC(=O)Nc3ccccc3)ccc2O1	i	i	76
